PfG6PD inh = PfG6PD (Plasmodium falciparum) enzyme inhibition; inhibition, % at 20 µM; actives 0.78% (n = 350,000); AID 504690; PfGluPho enzyme, NADPH resazurin-diaphorase fluorescence;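 active = inhibition reaching at least a set limit at 20 µM in the primary screen, cut at about 59% in these data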;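 note: 0% = DMSO wells with substrate and 100% = DMSO wells lacking glucose-6-phosphate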
MC4R antag cAMP = antagonists of human melanocortin 4 receptor (MC4R); P32245; MC4R-expressing cells, MTII-stimulated cAMP, LANCE TR-FRET; inhibition, % at 6.5 µM; actives 0.48% (n = 360,000);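 active = inhibition above its plate's cutoff, the mean of tested wells on that plate plus 3 SD, cut at about 29% in these data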;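 note: 0% = Melanotan II alone and 100% = Melanotan II plus saturating MCL0020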
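material = U2OS cells stably expressing human melanocortin 4 receptor (MC4R) | also added = Melanotan II challenge | dosing = single nominal compound dose of 6.5 µM | detection = TR-FRET with Eu-cAMP and labeled anti-cAMP, 671 nm | replication = singlicate | timing = compound 30 min, challenge 1 h, detection 1 h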
B2AR ag = agonists of human beta-2 adrenergic receptor inducing internalization. P07550. Am2.2-beta2AR cells, FAP receptor internalization, flow cytometry. actives 0.43% (n = 340,000). response, % (test concentration not listed);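 active = response above a set limit, near 3 SD of response in nonfluorescent compounds, cut at about 42% in these data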
Target sequence (P07550 whole entry, looked up): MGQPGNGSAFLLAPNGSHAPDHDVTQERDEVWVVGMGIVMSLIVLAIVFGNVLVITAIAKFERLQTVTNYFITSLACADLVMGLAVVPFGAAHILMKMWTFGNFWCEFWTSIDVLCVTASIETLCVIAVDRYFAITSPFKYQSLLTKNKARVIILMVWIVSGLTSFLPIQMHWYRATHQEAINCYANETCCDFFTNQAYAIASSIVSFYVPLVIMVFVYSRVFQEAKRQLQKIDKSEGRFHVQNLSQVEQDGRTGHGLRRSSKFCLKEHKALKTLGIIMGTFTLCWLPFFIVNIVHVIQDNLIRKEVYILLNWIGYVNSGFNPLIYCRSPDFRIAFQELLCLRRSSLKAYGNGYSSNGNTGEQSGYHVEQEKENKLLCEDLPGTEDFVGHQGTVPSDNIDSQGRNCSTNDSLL
ABHD5-PLIN5 inh = ABHD5-PLIN5 protein interaction inhibition; inhibition, % at 4 µM; actives 0.78% (n = 360,000); Split G. princeps luciferase complementation, luminescence, 4 h; AID 602281;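 active = inhibition above the mean inhibition across every tested compound plus 3 SD, cut at about 22% in these data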;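 note: 0% = DMSO only wells and the 100% control is not disclosed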
MC4R barr agon = human MC4R agonism via beta-arrestin | P32245 | U2OS MC4R beta-arrestin complementation, luminescence; percent of melanotan II response, DMSO zero | activation, % at 8.9 µM | actives 0.98% (n = 360,000) | AID 540308;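 active = activation above a per-plate cutoff, the mean activation of sample wells on that plate plus 3 SD, cut at about 8% in these data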
MC4R barr conf = human MC4R beta-arrestin agonism confirmation; U2OS MC4R beta-arrestin recruitment, luminescence; scaled DMSO 0%, Melanotan II 100%; actives 31% (n = 2,400); shares compounds with MC4R barr agon; activation, % at 8.9 µM;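 active = mean activation across replicates above the hit cutoff set in the earlier primary screen, cut at about 8% in these data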
MOR-DOR barr ag = OPRM1-OPRD1 heterodimer agonism counter-screen | shares compounds with MC4R barr agon | U2OS PathHunter beta-arrestin, beta-gal luminescence; percent of deltorphin B response, DMSO zero | activation, % at 9.2 µM | actives 5.8% (n = 2,400);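 active = mean activation across replicates exceeds the hit threshold derived in the earlier primary screen, cut at about 18% in these data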;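 note: 100% = deltorphin B at 0.9 µM final and 0% = DMSO alone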
Starred values were filed as active, the others as inactive; / = not tested or not shown. An excerpt weighted towards active compounds, which were near 3% of everything screened.

SMILES	PfG6PD inh	MC4R antag cAMP	B2AR ag	ABHD5-PLIN5 inh	MC4R barr agon	MC4R barr conf	MOR-DOR barr ag
C=CCC[C@@H](Cc1ccc(F)cc1)C(=O)OC[C@@H](Cc1c[nH]c2ccccc12)NC(=O)[C@H](CC=C)CC(=O)N[C@H](CO)Cc1ccccc1	-9	15	0	9	10*	5	5
CN1CCN(CCCNC(=O)c2ccc(/C=C3/Sc4ccccc4N(Cc4cccc(Cl)c4)C3=O)cc2)CC1	-29	10	24	21	10*	16*	1
CC(C)CN(C(=O)c1cccc(S(=O)(=O)N2CCN(Cc3ccccc3)CC2)c1)C1CCS(=O)(=O)C1 (configuration not stated)	-11	4	14	3	0	/	/
Cc1noc(/C=C/N(C)C)c1S(=O)(=O)N1CCCC(C(=O)Nc2ccccc2F)C1 (configuration not stated)	-1	0	2	7	2	/	/
COc1ccc([C@H]2CN(c3ccc(OC)cc3)C(=O)[C@@H]2CC(=O)Nc2ccc(Br)cc2)cc1	26	22	/	-18	5	/	/
CCN1C(=O)/C(=C\N2CCN(c3ccc(F)cc3)CC2)SC1=S	2	1	5	0	19*	2	6
Cc1ccc(NC(=O)COC(=O)c2ccccc2Nc2ccccc2)cc1	4	-6	-8	-1	13*	3	5
CSc1cc(-c2ccccc2)n(C)c(=O)c1C#N	-2	-4	-4	-2	12*	1	3
Cc1ccc(C(C)C)c(OCc2nn(CC(=O)c3ccc(OC(F)F)cc3)c3[n+]2CCCCC3)c1	1	16	3	18	20*	14*	25*
O=C(O)/C=C\C(=O)Nc1ccc(Oc2ccccc2)cc1	6	3	-8	2	-1	/	/
CC(C)(CNS(=O)(=O)c1cccs1)N1CCOCC1	-4	10	-4	-3	-1	/	/
Cc1ccc(S(=O)(=O)N2CCN(CCNC(=O)C(=O)Nc3ccc(F)cc3)CC2)cc1	-5	24	-7	-7	14*	0	6
COc1ccc(NC(=O)c2cc(Br)ccc2Cl)c([N+](=O)[O-])c1	-2	-1	-11	4	11*	4	4
COc1ccc(CC(=O)OCc2cc3cccc(C)c3[nH]c2=O)cc1	0	9	-5	1	21*	8	5
C/C(=N/OCO/N=C(\C)c1ccccc1F)c1ccccc1F	17	2	-3	0	9.6*	-1	4
CCOC(=O)C(C)Sc1nc2c(c(-c3cccs3)c1C#N)CCC2 (configuration not stated)	-14	15	-1	-3	0	/	/
O=C(N/N=C1\C/C(=N\NC(=O)c2ccncc2)c2ccccc21)c1ccncc1	6	-6	10	-17	-2	/	/
O=C(CN(CCc1ccccc1)S(=O)(=O)c1ccc(Cl)cc1)N/N=C/c1ccc2c(c1)OCO2	-20	7	-4	-3	25*	7	5
CCOc1ncccc1C(=O)Nc1cc2c(cc1Br)OCCO2	10	1	-1	1	1	/	/
Cc1cccc(NS(=O)(=O)c2cc3c(cc2C)n(C)c(=O)c(=O)n3C)c1	17	6	1	0	-2	/	/
COc1ccc(C(CC(=O)O)c2ccc3c(c2)OCO3)cc1 (configuration not stated)	-13	6	-1	-2	-2	/	/
C=C1CCC2C(C)(C(=O)O)CCCC2(C)C1CCC(CO)CCO (configuration not stated)	/	11	/	-2	1	/	/
CCCCCCOc1ccc(N2C(=O)CC(S/C(N)=N/N=C(\C)c3cccs3)C2=O)cc1 (configuration not stated)	2	12	1	-3	21*	15*	2
Cc1ccc(NC(=O)c2sc3ncn(CC(=O)N4CCN(c5ccccn5)CC4)c(=O)c3c2C)cc1	-1	-1	/	8	-1	/	/
Oc1ccc(/C=N/n2cc(-c3ccccc3)[nH]c2=S)cc1	37	-4	-9	-2	-3	/	/
SMILES	PfG6PD inh	MC4R antag cAMP	B2AR ag	ABHD5-PLIN5 inh	MC4R barr agon	MC4R barr conf	MOR-DOR barr ag
CCOc1ccc(Nc2nc(-c3cccnc3)cs2)cc1	-8	12	-3	3	25*	1	5
C=CCn1c(SCC(=O)NC(=O)NCc2ccco2)nc2sc(C)c(C)c2c1=O	-1	-5	-5	9	11*	10*	6
CCOC(=O)c1nn(-c2cccc(OC)c2)c2nc(CC)c(C#N)c(=O)n12	10	7	3	-1	11*	5	5
O=C(CSc1ncnc2c1oc1ccccc12)c1cccs1	12	21	-1	1	13*	1	5
O=[N+]([O-])c1ccc2nc(-c3ccncc3)[nH]c2c1	35	-5	6	-2	0	/	/
N#C/C(=C\c1cn(Cc2ccccc2)c2ccccc12)C(=O)NCc1ccco1	-3	7	-17	7	17*	1	3
CC(/C=N/NC(=O)c1cccs1)=C\c1ccccc1	-2	-15	-7	-2	16*	2	9
Nc1cccc([N+](=O)[O-])c1	-9	14	0	7	-3	/	/
O=C(NN=Cc1cc(Cl)ccc1[N+](=O)[O-])c1cccc2ccccc12	15	-1	-1	-4	11*	4	9
COc1ccc(N2CC(O)=C(c3nc(-c4ccccc4)cs3)C2=N)cc1	-12	8	1	-7	19*	8	4
COc1ccccc1NC(=O)Cc1noc(CSc2nnc(C)n2C)n1	6	1	0	1	-1	/	/
CCOC(=O)C1CCCN(C(=O)CN2C(=O)NC(C)(c3ccc4ccccc4c3)C2=O)C1 (configuration not stated)	-6	11	5	-7	-4	/	/
C=CCNc1nc(C(F)(F)F)nc2c1nnn2Cc1ccccc1Cl	-16	-8	-4	14	12*	3	6
Clc1ccc(-c2c(C3=NCCCN3)nnn2-c2ccc(Cl)cc2)cc1	-7	-3	-1	4	-1	/	/
Cc1ccc(NC(=O)CCC(=O)OCC(=O)c2ccc(Oc3ccc([N+](=O)[O-])cc3)cc2)cc1	4	-3	-1	-9	26*	-1	6
COc1cccc(/C=N/Nc2ccc([N+](=O)[O-])cn2)c1O	-14	-3	20	10	23*	15*	5
COc1ccc(NC(=O)COC(=O)c2cc(OC)c(OC)c(OC)c2)c([N+](=O)[O-])c1	-5	5	5	0	-1	/	/
CC(=O)Nc1ccc(NC(=O)c2ccc(-c3ccccc3Cl)o2)cc1	3	-1	3	-2	3	/	/
